pIC50: −log10 of the molar value. Square brackets hold non-standard residues; d marks the D form. Peptide text beside a SMILES is read from it. Sta = CC(C)C[C@H](N)[C@@H](O)CC(=O)O; Nle = CCCC[C@H](N)C(=O)O; βAla = NCCC(=O)O
What was measured:
[1] = Displacement of 125 I- [Tyr4] from bombesin receptor 1 (unknown origin) assessed as inhibition by radioligand competitive binding assay; set-up: species or system Homo sapiens
[2] = biological target: Gastrin-releasing peptide receptor (Homo sapiens, UniProt P30550); test: Displacement of 125 I- [Tyr4] from bombesin receptor 2 (unknown origin) assessed as inhibition by radioligand competitive binding assay
[3] = biological target: T1, Bombesin receptor subtype-3 (Homo sapiens, UniProt P32247); test: Displacement of 125 I- [Tyr4] from bombesin receptor 3 (unknown origin) assessed as inhibition by radioligand competitive binding assay
T1 sequence (P32247 whole entry): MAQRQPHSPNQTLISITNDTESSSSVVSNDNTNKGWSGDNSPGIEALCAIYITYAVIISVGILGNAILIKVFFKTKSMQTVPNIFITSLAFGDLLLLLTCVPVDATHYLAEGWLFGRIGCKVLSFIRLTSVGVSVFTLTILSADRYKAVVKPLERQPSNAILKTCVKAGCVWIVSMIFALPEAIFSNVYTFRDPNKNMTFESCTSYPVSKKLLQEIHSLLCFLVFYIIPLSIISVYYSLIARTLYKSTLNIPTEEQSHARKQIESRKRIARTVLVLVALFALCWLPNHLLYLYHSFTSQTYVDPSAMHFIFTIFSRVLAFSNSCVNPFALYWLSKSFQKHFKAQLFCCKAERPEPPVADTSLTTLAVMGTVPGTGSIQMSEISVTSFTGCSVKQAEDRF

[4] = Cytotoxicity against human MDA-MB-231 cells assessed as inhibition of cell growth incubated for 72 hrs and followed by treated with compound continued incubation for further 72 hrs (double treatment) after retreatment of compound by CellTiter 96 aqueous assay; type: toxicity, cell-based
Method in brief: (§1)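 PC-3 or MDA-MB-231 cells were treated the day after seeding with serial dilutions, from 2000 nM for conjugates and 100 nM for MMAE, for 72 h. Then the assay was stopped, or run 72 h more after a medium change (single) or re-treatment (double). Controls got 0.05 % DMSO. Read-out was MTS absorbance at 490 nm after 90 min. IC50 by non-linear regression; ≥2 experiments, triplicates.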

[5] = Cytotoxicity against human PC-3 cells assessed as inhibition of cell growth incubated for 72 hrs and followed by treated with compound continued incubation for further 72 hrs (double treatment) after retreatment of compound by CellTiter 96 aqueous assay; type: toxicity, cell-based; method in brief: as §1
[6] = Cytotoxicity against human PC-3 cells assessed as inhibition of cell growth incubated with compound for 72 hrs followed by further incubated for 72 hrs (single treatment) by CellTiter 96 aqueous assay; type: toxicity, cell-based; method in brief: as §1
[7] = Cytotoxicity against human PC-3 cells assessed as inhibition of cell growth incubated for 72 hrs by CellTiter 96 aqueous assay; type: toxicity, cell-based; method in brief: as §1
[8] = Cytotoxicity against human MDA-MB-231 cells assessed as inhibition of cell growth incubated with compound for 72 hrs followed by further incubated for 72 hrs (single treatment) by CellTiter 96 aqueous assay; type: toxicity, cell-based; method in brief: as §1
[9] = Cytotoxicity against human cells MDA-MB-231 assessed as inhibition of cell growth incubated for 72 hrs by CellTiter 96 aqueous assay; type: toxicity, cell-based; conditions: MDA-MB-231 cells; method in brief: as §1

Gastrin-releasing peptide receptor, sequence (P30550 whole entry): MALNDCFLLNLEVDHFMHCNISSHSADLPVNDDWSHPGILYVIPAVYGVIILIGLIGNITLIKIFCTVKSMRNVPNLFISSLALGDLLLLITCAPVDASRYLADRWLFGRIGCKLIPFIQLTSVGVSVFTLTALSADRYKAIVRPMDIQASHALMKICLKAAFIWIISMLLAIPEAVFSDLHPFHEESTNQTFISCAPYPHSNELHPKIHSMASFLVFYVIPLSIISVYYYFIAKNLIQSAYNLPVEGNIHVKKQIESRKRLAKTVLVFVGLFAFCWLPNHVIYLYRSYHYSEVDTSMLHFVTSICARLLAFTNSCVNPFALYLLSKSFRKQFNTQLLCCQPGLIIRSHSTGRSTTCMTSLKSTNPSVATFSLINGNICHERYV

| Structure (SMILES) | pIC50 [1] | pIC50 [2] | pIC50 [3] | IC50 at 144 h [4] [nM] | IC50 at 144 h [5] [nM] | IC50 at 144 h [6] [nM] | IC50 at 72 h [7] [nM] | IC50 at 144 h [8] [nM] | IC50 at 72 h [9] [nM] |
| --- | --- | --- | --- | --- | --- | --- | --- | --- | --- |
| CC(=O)N[C@@H](CS)C(=O)N[C@H](C(=O)N[C@@H](CC(C)C)[C@@H](O)CC(=O)N[C@H](Cc1ccccc1)C(=O)N[C@H](CCC(N)=O)C(=O)NCC(=O)N[C@@H](CC(C)C)C(=O)N[C@@H](C)C(=O)N[C@@H](Cc1c[nH]c2ccccc12)C(=O)N[C@@H](Cc1c[nH]cn1)C(N)=O)C(C)C | < 5.00 | 5.32 | < 5.00 | – | – | – | – | – | – |
| CC(=O)N[C@H](Cc1ccccc1)C(=O)N[C@@H](CCC(N)=O)C(=O)N[C@@H](Cc1c[nH]c2ccccc12)C(=O)N[C@@H](C)C(=O)N[C@H](C(=O)NCC(=O)N[C@@H](Cc1c[nH]cn1)C(=O)N[C@@H](CC(C)C)[C@@H](O)CC(=O)N[C@@H](CC(C)C)C(N)=O)C(C)C | < 5.00 | – | 8.95 | – | – | – | – | – | – |
| CCCC[C@H](NC(=O)C[C@H](O)[C@H](CC(C)C)NC(=O)[C@H](Cc1c[nH]cn1)NC(=O)CN(C)C(=O)[C@@H](NC(=O)[C@H](C)NC(=O)[C@H](Cc1c[nH]c2ccccc12)NC(=O)[C@H](CCC(N)=O)NC(=O)[C@@H](Cc1ccccc1)NC(C)=O)C(C)C)C(=O)N[C@@H](CS)C(N)=O | < 5.00 | < 5.00 | < 6.00 | – | – | – | – | – | – |
| CCCC[C@H](NC(=O)C[C@H](O)[C@H](CC(C)C)NC(=O)[C@H](Cc1c[nH]cn1)NC(=O)CCNC(=O)[C@@H](NC(=O)[C@H](C)NC(=O)[C@H](Cc1c[nH]c2ccccc12)NC(=O)[C@H](CCC(N)=O)NC(=O)[C@@H](Cc1ccccc1)NC(=O)[C@H](CSC1CC(=O)N(CCCCCC(=O)N[C@H](C(=O)N[C@@H](CCCNC(N)=O)C(=O)Nc2ccc(COC(=O)N(C)[C@H](C(=O)N[C@H](C(=O)N(C)[C@@H]([C@@H](C)CC)[C@@H](CC(=O)N3CCC[C@H]3[C@H](OC)[C@@H](C)C(=O)N[C@H](C)[C@@H](O)c3ccccc3)OC)C(C)C)C(C)C)cc2)C(C)C)C1=O)NC(C)=O)C(C)C)C(N)=O (stereo partly drawn) | – | – | – | 176 | 121 | 132 | 852 | 218 | 1280 |
| CCCC[C@H](NC(=O)C[C@H](O)[C@H](CC(C)C)NC(=O)[C@H](Cc1c[nH]cn1)NC(=O)CCNC(=O)[C@@H](NC(=O)[C@H](C)NC(=O)[C@H](Cc1c[nH]c2ccccc12)NC(=O)[C@H](CCC(N)=O)NC(=O)[C@@H](Cc1ccccc1)NC(=O)[C@H](CS)NC(C)=O)C(C)C)C(N)=O | < 5.00 | 5.66 | < 5.00 | – | – | – | – | – | – |

Now from value to compound, other results behind:

| pIC50 [1] | pIC50 [2] | pIC50 [3] | Structure (SMILES) | IC50 at 144 h [4] [nM] | IC50 at 144 h [5] [nM] | IC50 at 144 h [6] [nM] | IC50 at 72 h [7] [nM] | IC50 at 144 h [8] [nM] | IC50 at 72 h [9] [nM] |
| --- | --- | --- | --- | --- | --- | --- | --- | --- | --- |
| < 5.00 | < 5.00 | < 5.00 | CCCC[C@H](NC(=O)C[C@H](O)[C@H](CC(C)C)NC(=O)[C@H](Cc1c[nH]cn1)NC(=O)CCNC(=O)[C@@H](NC(=O)[C@H](C)NC(=O)[C@H](Cc1c[nH]c2ccccc12)NC(=O)[C@H](CCC(N)=O)NC(=O)[C@@H](Cc1ccccc1)NC(C)=O)C(C)C)C(N)=O (Ac-[dF]QWAV[βAla]H[Sta][Nle]-NH2) | – | – | – | – | – | – |
| < 5.00 | < 5.00 | < 5.00 | CCCC[C@H](NC(=O)C[C@H](O)[C@H](CC(C)C)NC(=O)[C@H](Cc1c[nH]cn1)NC(=O)CNC(=O)[C@@H](NC(=O)[C@H](C)NC(=O)[C@H](Cc1c[nH]c2ccccc12)NC(=O)[C@H](CCC(N)=O)NC(=O)[C@@H](Cc1ccccc1)NC(C)=O)C(C)C)C(=O)N[C@@H](CS)C(N)=O | – | – | – | – | – | – |
